Screens deposited in PubChem BioAssay by The Scripps Research Institute Molecular Screening Center.
Hits are enriched below; roughly 2.7% of the tested compounds scored in any of these assays.
OX1R antag-1: blocks the human orexin 1 receptor | O43613 | CHO/OX1R cells, Fluo-8 calcium fluorescence, orexin A | inhibition, % at 5 µM | 0.43% of 330,000 active;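 active = inhibition above its plate's threshold, mean inhibition of all tested compounds on the plate plus 3 SD, cut at about 37% in these data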;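 also: 0% = orexin A challenge wells and 100% = SB-334867-A antagonist wells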
CHO parental Ca: counter-screen for OX1R antagonists: effect in parental CHO cells; 0.63% of 330,000 active; AID 463079; parental CHO-K1, ATP-induced calcium, Fluo-8 fluorescence; inhibition, % at 5.6 µM;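 active = inhibition above that plate's mean sample inhibition plus 3 SD, cut at about 26% in these data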;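 also: 0% = ATP-challenged DMSO wells and 100% = DMSO wells without ATP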
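Material: parental CHO cells / Compound: single nominal dose of 5.6 µM per compound / Signal: Fluo-8 fluorescence / Replicates: singlicate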
V1aR counter: counter-screen for oxytocin receptor agonists: human V1a receptor agonists. CHO-V1R cells, Fluo-8 calcium fluorescence, agonist mode; 0% DMSO, 100% 3 nM vasopressin. activation, % at 3 µM. 0.25% of 320,000 active. AID 2797;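 active = activation above the mean activation of all tested compounds plus 3 SD, per screening run, cut at about 20% in these data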;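 also: signal is peak over basal fluorescence ratio across a 100 second FLIPR read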
OXTR potentiate: potentiates the human oxytocin receptor response | P30559 | CHO-OTR cells, Fluo-8 calcium fluorescence, potentiator mode; 0% = oxytocin EC15, 100% = EC100 | activation, % at 3 µM | 0.061% of 320,000 active | AID 2445;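 active = activation above that plate's cutoff, the mean activation of tested compounds plus 3 SD, cut at about 6.6% in these data, passing the limit was not always enough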;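 also: 100% uses oxytocin at 75 nM as the full agonist control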
Target sequence (P30559 whole entry, looked up): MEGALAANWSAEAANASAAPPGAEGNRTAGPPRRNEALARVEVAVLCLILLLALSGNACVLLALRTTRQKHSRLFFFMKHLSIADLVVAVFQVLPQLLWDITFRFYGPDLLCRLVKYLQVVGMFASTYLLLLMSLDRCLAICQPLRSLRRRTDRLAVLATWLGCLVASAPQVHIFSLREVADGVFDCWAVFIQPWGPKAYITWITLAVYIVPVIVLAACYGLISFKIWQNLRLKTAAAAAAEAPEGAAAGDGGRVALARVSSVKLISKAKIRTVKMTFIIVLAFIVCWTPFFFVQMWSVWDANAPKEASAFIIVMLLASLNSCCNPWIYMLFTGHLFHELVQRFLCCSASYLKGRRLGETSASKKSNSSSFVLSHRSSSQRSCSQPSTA
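Material: human OTR in CHO cells. Compound: 3.0 µM, one dose. Timing: compound 6 min at room temperature before oxytocin, 100 s read. Evaluation: % activation of max/min ratio relative to oxytocin controls. Replication: single well per compound, singlicate. Signal: Fluo-8 calcium dye fluorescence.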
OXTR ag: human OXTR agonism; P30559; AID 2435; 0.32% of 320,000 active; activation, % at 3 µM; CHO-OTR cells, Fluo-8 calcium fluorescence; normalized: DMSO 0%, oxytocin 100%;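 active = activation above the mean of all tested compounds plus 3 SD, cutoff set per screening run, cut at about 20% in these data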;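 also: peak over basal fluorescence ratio from a 100 s FLIPR kinetic read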
OX1R antag-2: antagonists of human orexin 1 receptor (OX1R); 1.8% of 330,000 active; inhibition, % at 6.6 µM; O43613; OX1R-expressing cells, FRET antagonist read-out; in the data active = inhibition mostly above about 38%, no sharp cut-off; inactive = mostly below about 40%;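 also: 0% = agonist challenge alone and 100% = reference antagonist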
* hit, by the source's call; / = not tested or not shown.

SMILES	OX1R antag-1	CHO parental Ca	V1aR counter	OXTR potentiate	OXTR ag	OX1R antag-2
Cc1cc(C)nc(N2CCCC(CCC(=O)NCc3ccc(F)c(F)c3)C2)n1 (stereo unspecified)	5	-15	-2	-13	-2	10
O=S(=O)(Nc1ccc(N2CCCCC2)cc1)c1ccccc1	-10	12	1	-12	-2	29
COc1ccc(CCNC(=O)c2cc3c(=O)n4ccccc4nc3n(Cc3ccco3)c2=N)cc1OC	-13	-2	0	0	0	28
O=C1C(=O)c2ccccc2C(O)=C1c1ccccc1F	-9	-8	0	-3	-1	46*
O=[N+]([O-])c1ccc(Nc2ccccc2)c2nonc12	17	16	8	-9	12	68*
O=C(NCCc1ccccc1C(F)(F)F)C1CCC(=O)N(C2CC2)C1 (stereo unspecified)	-15	-6	0	-12	0	19
O=C(c1ccc([N+](=O)[O-])cc1[N+](=O)[O-])N1CCc2ccccc21	-11	-13	12	4	0	23
CCOC(=O)N1CCN(C(=O)CS(=O)(=O)c2cn(Cc3ccc(F)cc3)c3ccccc23)CC1	17	-9	2	-6	3	62*
CC(=O)c1cccc(NC(=O)CN2C(=S)NC(C)(C)CC2C)c1 (stereo unspecified)	14	1	1	0	0	7
CCn1cc([N+](=O)[O-])c(C(=O)Nc2c(C)nn(Cc3cccc(F)c3)c2C)n1	-9	-5	1	-11	1	-2
COCCCNCCCCOc1ccc(OCc2ccccc2)cc1	-26	-8	8	-9	11	17
CN(C)c1ccc(NC(=O)/C=C/c2ccccc2Cl)cc1	-8	-16	0	1	-3	64*
CCN(CC1CCCO1)C(=O)CCc1nnc(CCc2ccc(OC)cc2)o1 (stereo unspecified)	-33	5	0	-3	0	1
CCOc1ccc(C(=O)N/N=C/c2cccc3cccnc23)cc1	-16	-32	0	-7	-2	74*
Nc1c(Cl)ncnc1N/N=C/c1cccc(O)c1	-15	-10	-1	-1	0	72*
COc1ccc(C(=O)N2CCCCCC2)cc1S(=O)(=O)N1CCOCC1	2	-4	1	-4	2	21
CCCCN(CCCC)C(=O)C[n+]1cccc(/C=N/O)c1	9	0	0	-6	-1	8
CCOC(=O)C1CCN(C(=O)CCn2c(=O)c3cccn3c3cccnc32)CC1	-11	-17	1	-7	1	10
COc1cc(-c2csc(NC3CCCCC3)n2)cc(OC)c1OC	-41	-24	0	-5	-1	14
O=C(/C=C/c1ccccc1[N+](=O)[O-])NCc1cccnc1	-12	-4	0	-4	-1	61*
COc1cccc(CNC(=O)COC(=O)c2cc([N+](=O)[O-])ccc2N2CCCC2)c1	-17	-26	0	-1	-1	17
Cc1cc(C(=O)CSc2nc3ccccc3c(=O)[nH]2)c(C)n1CC1CCCO1 (stereo unspecified)	25	60*	11	-8	16	31
O=[N+]([O-])c1ccc(Cl)c(S(=O)(=O)NCC2CCCO2)c1 (stereo unspecified)	-7	-1	0	-3	1	23
CS(=O)(=O)c1ncc(Cl)c(C(=O)Nc2ccc(OC(F)F)cc2)n1	14	14	0	-5	0	53*
COc1ccc(OC)c(/C=C/C(=O)Nc2ccc3c(c2)CCC3)c1	-26	-10	-1	1	-1	69*
COc1ccc(-n2nc(C(=O)NCC(=O)NCCCN3CCOCC3)c3ccccc3c2=O)c(OC)c1	-13	-1	-1	-8	0	25
O=C(CSc1ncnc2sccc12)NCc1ccc2c(c1)OCO2	-26	-9	0	-10	-1	5
O=C(Nc1ccc(S(=O)(=O)N2CCCC2)cc1)c1ccc(CN2CCc3ccccc3C2)cc1	49*	38*	14	-8	17	27
